Source: ChEMBL document CHEMBL1671644, “Inhibition of human immunodeficiency virus type 1 infection by the candidate microbicide dapivirine, a nonnucleoside reverse transcriptase inhibitor” (Antimicrob Agents Chemother, 2009)
Activity calls are given as the source filed them. The calls are words filed in the database; no cut-off is given here.

Experiments:
[1] = test system: Human immunodeficiency virus 1; experiment: Antiviral activity against HIV-1 subtype C V022831 infected in human MT4 cells assessed as inhibition of viral replication relative to HIV-1 3B; type: functional
Outline: (§1)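 MT-4 cells (3 x 10^4/well) infected with site-directed mutants or recombinant clinical isolates (200 TCID50/well) with drug, cultured 3 to 5 days. Viability read by MTT colorimetric antivirogram assay. IC50 by nonlinear regression; fold change = IC50 for the test isolate / IC50 for wild-type HIV-1 IIIB tested in parallel (mean or median).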

[2] = test system: Human immunodeficiency virus 1; experiment: Antiviral activity against HIV-1 SM002 harboring NNTRI 181C mutant infected in human MT4 cells assessed as inhibition of viral replication relative to HIV-1 3B; type: functional; outline: as §1
[3] = test system: Human immunodeficiency virus 1; experiment: Antiviral activity against HIV-1 subtype F V029522 infected in human MT4 cells assessed as inhibition of viral replication relative to HIV-1 3B; type: functional; outline: as §1
[4] = test system: Human immunodeficiency virus 1; experiment: Antiviral activity against HIV-1 Bal infected in human PM1 cells assessed as inhibition of transmission of virus to premissive T cells at 10 uM; type: functional; details: Human immunodeficiency virus 1, Bal
Outline: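 Explants were pretreated with drug for 1 h, then exposed to HIV-1BaL for 2 h with drug present and washed. Cells that migrated out overnight were washed and cocultured with PM-1 cells (4 x 10^4/well) for about 10 days. Transfer was read as p24 by ELISA in coculture supernatant (detection limit 300 pg/ml). Two donors, triplicate.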

[5] = test system: Human immunodeficiency virus 1; experiment: Antiviral activity against HIV-1 Bal infected in 2 hrs 10000 nM compound pretreated human ectocervical explant tissue assessed as prolonged inhibition of viral infection post compound removal measured after 6 days post compound removal; type: functional
Outline: (§2)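 Ectocervical explants were exposed to drug (0.01–10 µM) for 2 or 24 h at 37°C and washed. They received HIV-1BaL (2 h) on day 0, 2, 4 or 6 after drug removal, with no drug present. Read-outs at 10 days post-exposure: explant p24 ELISA, tissue proviral DNA by qPCR, and p24 in migratory cell–PM-1 cocultures. Three donors (2 h) or two donors (24 h), triplicate.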

[6] = Selectivity index, ratio of CC50 for human PM1 cells to IC50 for HIV-1 RF; type: functional
Outline: (§3)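 Selectivity index is CC50/IC50, using values determined in the same time period. CC50 was measured by MTT for TZM-bl and PM-1 cells and by trypan blue exclusion after 14 days for macrophages. Both were fitted by nonlinear regression.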

[7] = test system: Human immunodeficiency virus 1; experiment: Antiviral activity against HIV-1 subtype CRF02_AG V022826 infected in human MT4 cells assessed as inhibition of viral replication relative to HIV-1 3B; type: functional; outline: as §1
[8] = test system: Human immunodeficiency virus 1; experiment: Antiviral activity against HIV-1 Bal infected in human TZM-bl cells after 24 hrs by luciferase reporter gene assay in presence of 12.5% whole semen; type: functional, organism-based; details: Human immunodeficiency virus 1, Bal
Outline: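 HIV-1 BaL (200 TCID50/ml) pretreated with whole semen (12.5% final), then added to overnight-cultured TZM-bl cells (5 x 10^4/well) pretreated 1 h with drug. After 24 h, cells lysed and luciferase read. IC50 versus drug-free control by nonlinear regression; effect of semen tested by ANOVA with Bonferroni and t tests.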

[9] = test system: Human immunodeficiency virus 1; experiment: Antiviral activity against HIV-1 Bal infected in human monocyte derived macrophages after 14 days by p24 assay; details: Human immunodeficiency virus 1, Bal, 336 h
[10] = test system: Human immunodeficiency virus 1; experiment: Antiviral activity against HIV-1 Bal infected in 1 hr compound pretreated human ectocervical explant tissue assessed as inhibition of provirus formation at 1 nM by RT-PCR; type: functional; details: Human immunodeficiency virus 1, Bal
Outline: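 Ectocervical explants were pretreated with drug for 1 h, then exposed to HIV-1BaL (two 50% tissue infectious doses, about 10^4 TCID50 on PM-1) for 2 h at 37°C with drug present. Explants were washed and cultured overnight, then cultured separately for 10 days. Tissue was proteinase K-digested and proviral LTR DNA measured by multiplex qPCR against β-actin (10 copies/10^5 cells sensitivity). Two donors, triplicate.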

[11] = test system: Human immunodeficiency virus 1; experiment: Antiviral activity against HIV-1 Bal infected in 24 hrs 100 to 1000 nM compound pretreated human ectocervical explant tissue assessed as prolonged inhibition of viral infection post compound removal measured after 6 days post compound removal; type: functional; outline: as §2
[12] = Selectivity index, ratio of CC50 for human TZM-bl cells to IC50 for HIV-1 3B; type: functional; outline: as §3
[13] = test system: Human immunodeficiency virus 1; experiment: Antiviral activity against HIV-1 subtype B V022812 harboring NNRTI V179I mutant infected in human MT4 cells assessed as inhibition of viral replication relative to HIV-1 3B; type: functional; outline: as §1
[14] = test system: Human immunodeficiency virus 1; experiment: Antiviral activity against HIV-1 subtype CRF02_AG V022808 infected in human MT4 cells assessed as inhibition of viral replication relative to HIV-1 3B; type: functional; outline: as §1
[15] = test system: Human immunodeficiency virus 1; experiment: Antiviral activity against HIV-1 Bal infected in 24 hrs 10 nM compound pretreated human ectocervical explant tissue assessed as prolonged inhibition of viral infection post compound removal; type: functional; outline: as §2
[16] = test system: Human immunodeficiency virus 1; experiment: Antiviral activity against HIV-1 SF162 infected in hu-SCID mouse assessed as protection from viral infection at 22.5 uM; type: functional; details: Human immunodeficiency virus 1, SF162 ISOLATE
[17] = test system: Human immunodeficiency virus 1; experiment: Antiviral activity against HIV-1 SM051 harboring NNTRI 100I and 103N mutant infected in human MT4 cells assessed as inhibition of viral replication relative to HIV-1 3B; type: functional; outline: as §1
[18] = test system: Human immunodeficiency virus 1; experiment: Antiviral activity against HIV-1 3B infected in human TZM-bl cells after 24 hrs by luciferase reporter assay; details: Human immunodeficiency virus 1, 3B
[19] = test system: Human immunodeficiency virus 1; experiment: Antiviral activity against HIV-1 SM026 harboring NNTRI 103N and 181C mutant infected in human MT4 cells assessed as inhibition of viral replication relative to HIV-1 3B; type: functional; outline: as §1
[20] = Selectivity index, ratio of CC50 for human PM1 cells to IC50 for HIV-1 Bal; type: functional; outline: as §3
[21] = test system: Human immunodeficiency virus 1; experiment: Antiviral activity against HIV-1 subtype C V022829 infected in human MT4 cells assessed as inhibition of viral replication relative to HIV-1 3B; type: functional; outline: as §1
[22] = Selectivity index, ratio of CC50 for human monocyte derived macrophages to IC50 for HIV-1 Bal; type: functional; outline: as §3
[23] = Cytotoxicity against human TZM-bl cells after 24 hrs by MTT assay; type: cell-based
Outline: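 Uninfected PM-1 or TZM-bl cells were exposed to drug and viability measured by MTT dye reduction as a percentage of untreated controls. CC50 was derived by nonlinear regression.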

[24] = test system: Human immunodeficiency virus 1; experiment: Antiviral activity against HIV-1 Bal infected in 24 hrs 100 to 1000 nM compound pretreated human ectocervical explant tissue assessed as prolonged inhibition of viral infection post compound removal measured after 4 days post compound removal; type: functional; outline: as §2
[25] = test system: Human immunodeficiency virus 1; experiment: Antiviral activity against HIV-1 Bal infected in human cervical tissue explants assessed as inhibition of dissemination of virus via migratory cells after 2 hrs in presence of 12.5% whole semen; type: functional, organism-based
Outline: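 Cervical explants were exposed to HIV-1BaL plus drug for 2 h in cervical mucus simulant or whole semen (final 12.5%), then washed. Migratory cells were cocultured with PM-1 indicator cells and infection read as p24 in coculture supernatant.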

Cc1cc(C)c(Nc2ccnc(Nc3ccc(C#N)cc3)n2)c(C)c1 [DAPIVIRINE]
Ratio IC50 [1]: 0.8
Ratio IC50 [2]: 8
Ratio IC50 [3]: 1.5
inhibition at 10 µM [4]: > 90%
inhibition (INH) [5]: 80%
Selectivity Index [6]: 4583
Ratio IC50 [7]: 1
IC50 [8]: 1.75 nM
IC90 [8]: 16.7 nM
IC50 [9]: 2.4 nM
inhibition at 0.001 µM [10]: > 99%
inhibition (INH) [11]: 90%
Selectivity Index [12]: 20400
Ratio IC50 [13]: 2
Ratio IC50 [14]: 1
inhibition (INH) [15]: 90%
inhibition in vivo at 22.5 µM [16]: 78.6%
Ratio IC50 [17]: 2389
IC50 [18]: 1 nM
Ratio IC50 [19]: 63
Selectivity Index [20]: 1833
Ratio IC50 [21]: 1
Selectivity Index [22]: 8333
CC50 at 24 h [23]: 20400 nM
inhibition (INH) [24]: 90%
inhibition [25]: Active
